NPY Y2 blocker: blocks the human neuropeptide Y Y2 receptor; P49146; NPY-Y2 expressing cells, antagonist mode; inhibition, % at 2.7 µM; actives 0.99% (n = 140,000)
Target sequence (P49146 whole entry, looked up): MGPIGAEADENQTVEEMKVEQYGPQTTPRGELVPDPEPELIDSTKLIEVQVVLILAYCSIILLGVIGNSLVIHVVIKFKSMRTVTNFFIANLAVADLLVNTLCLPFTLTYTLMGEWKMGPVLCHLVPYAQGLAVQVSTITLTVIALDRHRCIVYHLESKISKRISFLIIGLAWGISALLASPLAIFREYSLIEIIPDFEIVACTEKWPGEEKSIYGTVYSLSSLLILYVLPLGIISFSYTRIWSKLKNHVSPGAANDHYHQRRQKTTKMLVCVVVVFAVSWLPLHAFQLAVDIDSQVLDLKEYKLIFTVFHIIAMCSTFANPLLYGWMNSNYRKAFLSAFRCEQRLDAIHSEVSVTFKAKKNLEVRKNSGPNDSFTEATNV
NPY-Y2 PAM-ag: human NPY-Y2 potentiation or agonism, primary screen | cells expressing NPY-Y2, potentiator/agonist read-out | activation, % at 3.6 µM | AID 1359 | actives 0.45% (n = 220,000) | P49146; in the data active = activation above about 27%;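 also: cells stimulated with NPY near EC25 plus isoproterenol at EC100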
NPY-Y1 PAM-ag: human NPY-Y1 potentiation or agonism, primary screen. activation, % at 3.6 µM. actives 0.37% (n = 220,000). P25929. AID 1304. NPY-Y1 expressing cells, potentiator/agonist activation; in the data active = activation above about 33%, passing the limit was not always enough;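 also: cells stimulated with NPY at EC10 then isoproterenol at EC100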
Target sequence (P25929 whole entry, looked up): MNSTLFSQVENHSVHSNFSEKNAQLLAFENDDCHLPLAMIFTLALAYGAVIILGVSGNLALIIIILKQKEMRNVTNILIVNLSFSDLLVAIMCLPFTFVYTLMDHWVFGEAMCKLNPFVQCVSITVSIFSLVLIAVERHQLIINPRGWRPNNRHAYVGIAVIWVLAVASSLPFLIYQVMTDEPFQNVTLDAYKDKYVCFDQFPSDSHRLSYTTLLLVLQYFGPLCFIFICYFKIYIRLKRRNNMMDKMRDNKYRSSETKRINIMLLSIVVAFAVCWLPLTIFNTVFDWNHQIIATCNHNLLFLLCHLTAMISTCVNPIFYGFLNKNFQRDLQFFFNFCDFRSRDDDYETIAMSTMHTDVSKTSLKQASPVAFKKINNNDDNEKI
NPY-Y1 antag: NPY-Y1 (human) receptor antagonism; P25929; HEK293-CNG Y1 cells, membrane potential fluorescence; NPY at EC95, then isoproterenol; inhibition, % at 3.6 µM; actives 1% (n = 200,000); AID 1040;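 active = inhibition above the campaign mean inhibition of all tested compounds plus 3 SD, cut at about 20% in these data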
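Material: Y1- and CNG-channel-expressing HEK293 cells / Probe or stimulus: NPY 25 nM then isoproterenol 1 µM plus Ro 20-1724 25 µM / Doses: 3.6 µM single dose, DMSO 0.4% / Schedule: compound incubation 1 h at room temperature, readout 45 min post-stimulation / Signal: membrane potential fluorescence / Benchmarks: isoproterenol-only wells as full block versus NPY-plus-isoproterenol wells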
NPY1 antag conf: confirmation of human neuropeptide Y receptor Y1 antagonists; shares compounds with NPY-Y1 antag; HEK293-CNG NPY-Y1, membrane potential fluorescence, cAMP; NPY challenge against isoproterenol-raised cAMP; inhibition, % at 3.6 µM; actives 21% (n = 1,200); AID 1254; in the data active = inhibition above about 20%
NPY-Y2 antag ct: human NPY-Y2 antagonism in NPY-Y1 counter-screen. shares compounds with NPY-Y1 antag. HEK293 NPY-Y2 CNG membrane potential fluorescence; cells given NPY, then isoproterenol. actives 28% (n = 1,200). inhibition, % at 3.6 µM
Each line names hits and unclear results; the compound was inactive in the other large screens (follow-up assays come after a bar, where shown). Sampled rows, rich in hits. Any-hit rate of the full collection: about 1.8%. Rule as the data show it, unless noted: active = inhibition above about 17%; inactive = the rest.

COc1ccc(-c2cc(C(=O)Nc3ccccc3O)c3ccccc3n2)cc1OC	NPY-Y1 antag 27 (no result: NPY Y2 blocker) | NPY1 antag conf inactive | NPY-Y2 antag ct 23
Cc1cc(C)c(CN2CCC(CO)(CCOc3ccccc3)CC2)cc1C	NPY-Y1 antag 30.4 (no result: NPY Y2 blocker) | NPY1 antag conf inactive | NPY-Y2 antag ct 23.2
COc1ccc(CCNC(=O)Cn2nc([N+](=O)[O-])c(Br)c2C)cc1OC	none
CCN(CC)CC(=O)Nc1sc2c(c1C(=O)c1ccccc1OC)CCC2	NPY-Y1 antag 23 (no result: NPY Y2 blocker) | NPY1 antag conf inactive | NPY-Y2 antag ct inactive
CCn1c(Sc2nc(C)nc3scc(-c4cccs4)c23)n[nH]c1=O	NPY-Y1 antag 21 | NPY1 antag conf inactive | NPY-Y2 antag ct 37
NS(=O)(=O)c1ccc(NC(=O)COC(=O)COc2ccc3ccccc3c2)cc1	none (no result: NPY Y2 blocker)
O=C(Nc1ccc(-c2cn3c(n2)SCC3)cc1)c1ccco1	none (no result: NPY Y2 blocker, NPY-Y1 antag)
COc1ccc(CN2C(=O)c3ccccc3C2C(=O)NC2CCC(C)CC2)c(OC)c1 (centres undefined)	NPY-Y1 antag 23 (no result: NPY Y2 blocker) | NPY1 antag conf inactive | NPY-Y2 antag ct inactive
Cc1ccc(C)n1-c1ccccc1N1CCCCC1	NPY-Y1 antag 56 (no result: NPY Y2 blocker) | NPY1 antag conf inactive | NPY-Y2 antag ct inactive
CCOc1cc(CNCCCN2CCOCC2)cc(Br)c1OCC(=O)Nc1cccc(C(F)(F)F)c1	NPY-Y1 antag 27.1 | NPY1 antag conf inactive | NPY-Y2 antag ct 23.6
CN(C[C@@H](CC1CCCCC1)N(C[C@H](Cc1ccccc1)N(CCc1ccccc1)N=O)N=O)N=O	none (no result: NPY Y2 blocker)
c1ccc2c(NC3CCCC3)nnc(NC3CCCC3)c2c1	NPY-Y1 antag 23 | NPY1 antag conf inactive | NPY-Y2 antag ct 35
COc1cnc(-c2ccccn2)nc1Oc1ccc(Cl)c2ccccc12	NPY-Y1 antag 25 | NPY1 antag conf inactive | NPY-Y2 antag ct 22
CC(C)CNC(=O)C1CCCN(C(=O)NCc2ccccc2)C1 (centres undefined)	none (no result: NPY Y2 blocker)
O=C(Nc1ccc(F)cc1F)N1CCCN(c2ccc([N+](=O)[O-])cn2)CC1	none (no result: NPY Y2 blocker, NPY-Y1 antag)
CC(C)(C)S(=O)(=O)c1c(C(=O)O)cccc1C(=O)O	none
S=c1[nH]nc(-c2cccc(Br)c2)o1	NPY-Y1 antag 24 | NPY1 antag conf inactive | NPY-Y2 antag ct inactive
COc1ccc(C(CC(=O)O)NC(=O)c2sc3ccccc3c2Cl)cc1 (centres undefined)	NPY-Y1 antag 21.7 | NPY1 antag conf inactive | NPY-Y2 antag ct inactive
COc1cc(/C=N/NC(=O)C(Cc2c[nH]c3ccccc23)NC(=O)OCC(C)C)cc([N+](=O)[O-])c1O (centres undefined)	none
Cc1ccc(-n2cc(CNCCCn3ccnc3C)c(-c3ccc(F)cc3)n2)cc1	NPY-Y1 antag 28.0 (no result: NPY Y2 blocker) | NPY1 antag conf 25.2 | NPY-Y2 antag ct 34.6
O=C(c1ccc2c(c1)OCO2)N(CC1CCCO1)C1(C(=O)NC2CCCC2)CCCCC1 (centres undefined)	NPY-Y1 antag 30 | NPY1 antag conf inactive | NPY-Y2 antag ct inactive
CN(C)C=Nc1ncc2c3ccccc3n(Cc3ccccc3)c2c1C#N	none
O=C(NCCCn1ccnc1)Nc1ccc(Cl)c(Cl)c1	none
CC(NC(=O)c1cc(COc2c(F)cccc2F)on1)c1cnn(-c2ccccc2)c1 (centres undefined)	NPY-Y1 antag 22.0 (no result: NPY Y2 blocker) | NPY1 antag conf inactive | NPY-Y2 antag ct inactive
COc1ccccc1NC(=O)COc1ccc(Br)cc1CNCCCN1CCOCC1	NPY-Y1 antag 22.2 (no result: NPY Y2 blocker) | NPY1 antag conf inactive | NPY-Y2 antag ct inactive
C/C=C/c1ccccc1OCc1ccc(C(=O)O)o1	NPY-Y1 antag 22.1 | NPY1 antag conf inactive | NPY-Y2 antag ct inactive
CCOn1c(=O)c(-c2cccs2)[n+]([O-])c2ccccc21	none
O=C(CCC1CC(=O)Nc2ccccc21)NCc1ccccc1 (centres undefined)	none
O=C(CCCN1C(=O)/C(=C\c2cccc(Br)c2)SC1=S)Nc1cccnc1	none (no result: NPY Y2 blocker)
O=C(c1cc(COc2ccc(F)cc2Cl)on1)N1CCc2ccccc2C1	NPY-Y1 antag 30.8 (no result: NPY Y2 blocker) | NPY1 antag conf inactive | NPY-Y2 antag ct inactive
Cc1ccc2c(=O)[nH]c(Cc3ccccc3C(=O)O)nc2c1	none (no result: NPY Y2 blocker, NPY-Y1 antag)
Cc1cccc(C)c1OC1(c2ccccc2)OC(=O)c2ccccc21 (centres undefined)	NPY-Y1 antag 22.3 | NPY1 antag conf inactive | NPY-Y2 antag ct inactive
O=C(O)/C=C/C(=O)Nc1ccc(Oc2ccccc2)cc1	none (no result: NPY Y2 blocker, NPY-Y1 antag)
Brc1ccc(-c2csc(-c3c[nH]c4ccccc34)n2)cc1	none
Cc1ccc(N)c(C(O)(C(F)(F)F)C(F)(F)F)c1	none
COc1ccc(N(C)S(=O)(=O)c2cccc(C(=O)Nc3cc(OC)ccc3OC)c2)cc1	none (no result: NPY Y2 blocker)
CC(=O)N(C)C(c1ccc(N(C)C)cc1)c1nnnn1-c1c(C)cccc1C (centres undefined)	NPY-Y1 antag 24 | NPY1 antag conf inactive | NPY-Y2 antag ct inactive
COC(=O)C1CCCN1S(=O)(=O)c1ccc2ccccc2c1 (centres undefined)	NPY-Y1 antag 40.6 | NPY1 antag conf 57.0 | NPY-Y2 antag ct 26.9
O=C(O)CCCCCNC(=O)C(=O)C1C(=O)Nc2ccccc21 (centres undefined)	none (no result: NPY Y2 blocker, NPY-Y1 antag)
CCOC(=O)c1c(C)n(C)c2ccc(O)c(CN3CCN(C)CC3)c12	none
COc1ccc(-n2cc(CNCCCn3ccnc3)c(-c3cccc(F)c3)n2)cc1	NPY-Y1 antag 22.2 (no result: NPY Y2 blocker) | NPY1 antag conf inactive | NPY-Y2 antag ct inactive
CC(C)CC(C(=O)NC1CCCC1)N(Cc1cccs1)C(=O)c1snc(C(N)=O)c1N (centres undefined)	NPY-Y1 antag 21 | NPY1 antag conf inactive | NPY-Y2 antag ct inactive
CCCOc1ccc(S(=O)(=O)NCc2ccc(OC)cc2)cc1	NPY-Y1 antag 28 | NPY1 antag conf inactive | NPY-Y2 antag ct inactive
CCCC(O)(CCC)C(=O)NN(C(=O)CCl)c1ccccc1	none
CCOC(=O)C(NC(=O)N(C)C)(Nc1sc(C)c(CC)c1C#N)C(F)(F)F (centres undefined)	none
O=S(=O)(N1CCCCC1)n1c(Cc2ccccc2)nc2ccccc21	none
Clc1ccc(CNc2nc(CN3CCOCC3)nc3scc(-c4ccccc4)c23)cc1	NPY-Y1 antag 22 | NPY1 antag conf 22 | NPY-Y2 antag ct 18
O=C(NC(=S)NCc1ccccc1)c1ccc2c(c1)OCO2	NPY-Y1 antag 21 | NPY1 antag conf inactive | NPY-Y2 antag ct inactive
CCOC(=O)C1=CN(c2cccc(F)c2)C=C(C(=O)OCC)C1c1cc(OC)c(O)c([N+](=O)[O-])c1	none
FC(F)(F)Oc1ccc(NC(=S)Nc2ccccc2N2CCOCC2)cc1	none (no result: NPY Y2 blocker, NPY-Y1 antag)
O=C(CN1CCOCC1)Nc1ncc(Cc2cccc(Cl)c2Cl)s1	none
CC(/C=C/c1ccc(C)o1)=C\C(=O)O	NPY-Y1 antag 22 | NPY1 antag conf inactive | NPY-Y2 antag ct inactive
Cc1ccccc1NC(=O)Cc1nc(-c2ccc3ccccc3c2)cs1	none

From PubChem BioAssay
